Measurements: ChEMBL document CHEMBL4049422, “Discovery of Novel Indazole Derivatives as Orally Available β3-Adrenergic Receptor Agonists Lacking Off-Target-Based Cardiovascular Side Effects” (J Med Chem, 2017)

Legend:
[1] = molecular target: Beta-3 adrenergic receptor (Homo sapiens, UniProt P13945); assay: Intrinsic activity at recombinant human beta3 adrenergic receptor expressed in CHO cells assessed as accumulation of cyclic AMP after 30 mins relative to isoproterenol; format: cell-based
[2] = molecular target: T1, Alpha-1A adrenergic receptor (Homo sapiens, UniProt P35348); assay: Intrinsic activity at recombinant human alpha1A adrenergic receptor expressed in HEK293 cells assessed as intercellular Ca mobilization by Fura-2AM dye-based fluorescence assay relative to norepinephrine; format: cell-based; details: read-out: Intrinsic activity
T1 sequence (P35348 whole entry): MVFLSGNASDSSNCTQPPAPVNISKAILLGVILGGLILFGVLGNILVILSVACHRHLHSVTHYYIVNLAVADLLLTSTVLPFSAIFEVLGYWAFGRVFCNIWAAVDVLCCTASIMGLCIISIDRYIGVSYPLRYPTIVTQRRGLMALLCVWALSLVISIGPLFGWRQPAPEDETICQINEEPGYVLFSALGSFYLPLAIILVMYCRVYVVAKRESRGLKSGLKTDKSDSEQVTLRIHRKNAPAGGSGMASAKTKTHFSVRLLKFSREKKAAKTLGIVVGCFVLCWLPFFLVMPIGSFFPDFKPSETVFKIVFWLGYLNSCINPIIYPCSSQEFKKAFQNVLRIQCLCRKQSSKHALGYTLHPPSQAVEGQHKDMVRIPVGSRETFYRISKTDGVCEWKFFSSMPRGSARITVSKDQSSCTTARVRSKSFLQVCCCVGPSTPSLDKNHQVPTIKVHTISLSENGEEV

[3] = species on record: Homo sapiens; assay: Selectivity ratio of EC50 for recombinant human alpha1A adrenergic receptor to EC50 for recombinant human beta3 adrenergic receptor
[4] = Intrinsic clearance in human liver microsomes at 1 uM in presence of NADPH by LC-MS/MS analysis; format: ADME, microsome
Method in brief: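 Pooled mixed-gender human liver microsomes (0.5 mg/mL) in 100 mM potassium phosphate pH 7.4 with NADPH-regenerating mix plus UDP-GA, test compound 1 µM, 15 min at 37 °C. Acetonitrile stop, LC-MS/MS. k from the remaining fraction. CLint,u is scaled with 48.8 mg protein/g liver and 25.7 g liver/kg, and corrected by fu from equilibrium dialysis (1 µM, 0.5 mg/mL, 6 h, 37 °C).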

[5] = Intrinsic clearance in Sprague-Dawley rat liver microsomes at 0.5 uM in presence of NADPH by LC-MS/MS analysis; format: ADME, microsome
Method in brief: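 Pooled male Sprague-Dawley rat liver microsomes (0.5 mg/mL final) in 100 mM Tris-HCl pH 7.4 with NADPH-regenerating mix plus UDP-GA, test compound 0.5 µM, 20 min at 37 °C. Acetonitrile stop, LC-MS/MS. CLint,u is scaled with 44.8 mg protein/g liver and 40.0 g liver/kg, and corrected by fu from ultracentrifugation (160,000g, 16 h, 37 °C).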

[6] = Cmax in Sprague-Dawley rat at 5 mg/kg, po by LC-MS/MS analysis; format: ADME, organism-based; set-up: dose 5 mg/kg, route oral; details: in vivo
Method in brief: (§1)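 Male Sprague-Dawley rats (n = 2 or 3) dosed orally at 5 mg/kg in saline or water (5 mL/kg). Blood taken from the subclavian vein at 0.5, 1, 2, 4, 6 and 8 h; plasma separated by centrifugation, stored at -20 °C, and drug levels measured by LC-MS/MS. Values are mean ± SD (n = 3) or the average of two experiments.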

[7] = Half life in Sprague-Dawley rat at 5 mg/kg, po by LC-MS/MS analysis; format: ADME, organism-based; details: in vivo; method in brief: as §1
[8] = Membrane permeability in MDCK cells at 50 uM after 60 mins by LC-MS/MS analysis; format: ADME, cell-based, Canis lupus familiaris; details: dog, read-out: permeability
[9] = molecular target: Beta-1 adrenergic receptor (Homo sapiens, UniProt P08588); assay: Agonist activity at recombinant human beta1 adrenergic receptor expressed in CHO cells assessed as accumulation of cyclic AMP after 30 mins; format: cell-based
[10] = molecular target: T2, CYP2B6 (Homo sapiens, UniProt P20813); assay: Inhibition of CYP2B6 (unknown origin) at 10 uM relative to control; format: ADME
T2 sequence (P20813 whole entry): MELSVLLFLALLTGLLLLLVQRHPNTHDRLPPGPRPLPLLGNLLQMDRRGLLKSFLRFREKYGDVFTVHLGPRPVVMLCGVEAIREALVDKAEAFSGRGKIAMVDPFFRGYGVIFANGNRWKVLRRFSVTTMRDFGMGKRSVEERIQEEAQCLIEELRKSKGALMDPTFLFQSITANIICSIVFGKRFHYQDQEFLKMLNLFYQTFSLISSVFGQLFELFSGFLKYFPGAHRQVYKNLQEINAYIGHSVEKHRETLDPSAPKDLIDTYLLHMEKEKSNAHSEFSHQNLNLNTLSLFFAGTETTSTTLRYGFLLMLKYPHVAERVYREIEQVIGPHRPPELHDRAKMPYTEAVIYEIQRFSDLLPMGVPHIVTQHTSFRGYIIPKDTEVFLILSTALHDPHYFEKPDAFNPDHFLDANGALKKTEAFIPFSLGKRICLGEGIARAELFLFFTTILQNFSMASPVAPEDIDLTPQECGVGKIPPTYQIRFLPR

[11] = molecular target: CYP2D6 (Homo sapiens, UniProt P10635); assay: Inhibition of CYP2D6 (unknown origin) at 10 uM relative to control; format: ADME
[12] = molecular target: CYP3A4 (Homo sapiens, UniProt P08684); assay: Inhibition of CYP3A4 (unknown origin) at 10 uM relative to control; format: ADME
[13] = tested on: Rattus norvegicus; assay: Cardiotoxicity in Sprague-Dawley rat assessed as increase in heart beat rate at 3 mg/kg, iv after 30 mins (reference value: 1.8 +/- 0.9%); format: toxicity, organism-based; details: in vivo, 0.5 h
[14] = tested on: Rattus norvegicus; assay: Cardiotoxicity in Sprague-Dawley rat assessed as decrease in heart beat rate at 3 mg/kg, iv after 30 mins (reference value: 4.5 +/- 0.8%); format: toxicity, organism-based; set-up: scale not given: the % may be the effect or the level left; details: in vivo, 0.5 h
[15] = tested on: Rattus norvegicus; assay: Cardiotoxicity in Sprague-Dawley rat assessed as increase in mean blood pressure at 3 mg/kg, iv after 30 mins (reference value: 1 +/- 0.5%); format: toxicity, organism-based; details: in vivo, 0.5 h
[16] = tested on: Rattus norvegicus; assay: Cardiotoxicity in Sprague-Dawley rat assessed as decrease in mean blood pressure at 3 mg/kg, iv after 30 mins (reference value: 5.4 +/- 1.9%); format: toxicity, organism-based; set-up: scale not given: the % may be the effect or the level left; details: in vivo, 0.5 h

Sequence of CYP3A4 (P08684 whole entry): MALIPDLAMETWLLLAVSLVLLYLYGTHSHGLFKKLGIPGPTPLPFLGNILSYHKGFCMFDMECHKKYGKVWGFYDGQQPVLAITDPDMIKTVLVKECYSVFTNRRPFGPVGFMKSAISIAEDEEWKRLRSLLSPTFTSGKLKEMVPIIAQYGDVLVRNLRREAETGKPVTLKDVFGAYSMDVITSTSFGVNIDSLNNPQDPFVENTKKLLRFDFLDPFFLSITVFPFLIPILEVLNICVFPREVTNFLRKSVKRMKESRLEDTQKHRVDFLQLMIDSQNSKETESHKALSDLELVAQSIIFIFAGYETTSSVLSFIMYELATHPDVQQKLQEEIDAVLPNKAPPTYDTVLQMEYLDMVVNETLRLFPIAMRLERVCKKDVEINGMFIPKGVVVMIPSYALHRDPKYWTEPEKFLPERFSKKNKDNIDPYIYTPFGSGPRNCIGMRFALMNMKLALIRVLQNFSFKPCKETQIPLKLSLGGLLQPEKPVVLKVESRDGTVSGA
Sequence of Beta-3 adrenergic receptor (P13945 whole entry, looked up): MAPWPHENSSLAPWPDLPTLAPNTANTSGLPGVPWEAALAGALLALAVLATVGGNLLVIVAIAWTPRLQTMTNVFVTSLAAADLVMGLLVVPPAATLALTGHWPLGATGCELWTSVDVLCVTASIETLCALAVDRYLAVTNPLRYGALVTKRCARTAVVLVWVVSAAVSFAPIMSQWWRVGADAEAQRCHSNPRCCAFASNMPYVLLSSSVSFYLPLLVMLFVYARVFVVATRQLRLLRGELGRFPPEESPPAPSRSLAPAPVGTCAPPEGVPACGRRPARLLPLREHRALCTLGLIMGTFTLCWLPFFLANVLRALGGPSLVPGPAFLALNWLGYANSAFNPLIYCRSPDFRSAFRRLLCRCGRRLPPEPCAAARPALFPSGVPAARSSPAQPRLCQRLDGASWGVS
Sequence of CYP2D6 (P10635 whole entry): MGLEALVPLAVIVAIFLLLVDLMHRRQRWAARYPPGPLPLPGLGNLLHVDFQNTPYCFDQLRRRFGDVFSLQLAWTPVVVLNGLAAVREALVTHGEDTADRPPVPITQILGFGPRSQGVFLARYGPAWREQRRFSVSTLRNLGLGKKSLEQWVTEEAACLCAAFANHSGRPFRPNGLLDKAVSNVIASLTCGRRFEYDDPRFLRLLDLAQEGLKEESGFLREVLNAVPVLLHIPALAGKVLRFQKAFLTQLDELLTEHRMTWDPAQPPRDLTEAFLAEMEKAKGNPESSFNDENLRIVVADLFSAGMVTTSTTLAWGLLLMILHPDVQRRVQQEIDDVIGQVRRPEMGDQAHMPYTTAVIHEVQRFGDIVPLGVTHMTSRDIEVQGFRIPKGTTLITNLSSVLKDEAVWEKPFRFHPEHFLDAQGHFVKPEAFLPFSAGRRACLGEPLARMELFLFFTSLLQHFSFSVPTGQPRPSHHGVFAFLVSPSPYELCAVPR
Sequence of Beta-1 adrenergic receptor (P08588 whole entry): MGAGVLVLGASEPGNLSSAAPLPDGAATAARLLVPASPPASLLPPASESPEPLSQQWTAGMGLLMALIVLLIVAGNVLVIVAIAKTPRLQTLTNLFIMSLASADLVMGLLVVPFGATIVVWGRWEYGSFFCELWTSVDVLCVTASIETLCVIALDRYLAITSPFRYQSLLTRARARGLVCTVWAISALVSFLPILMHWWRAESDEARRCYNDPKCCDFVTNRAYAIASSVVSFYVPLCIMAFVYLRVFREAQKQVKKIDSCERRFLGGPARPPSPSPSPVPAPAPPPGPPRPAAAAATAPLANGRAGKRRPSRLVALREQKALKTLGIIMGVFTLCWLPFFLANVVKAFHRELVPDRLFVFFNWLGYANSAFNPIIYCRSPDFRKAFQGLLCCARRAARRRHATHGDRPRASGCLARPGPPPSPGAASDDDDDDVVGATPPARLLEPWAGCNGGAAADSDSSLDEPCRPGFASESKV

Intrinsic activity [1]: 105%
Emax [2]: 0%
Ratio EC50 [3]: > 556
CLint scaled at 1 µM [4]: 57 mL/min/kg
CLint scaled at 0.5 µM [5]: 52 mL/min/kg
Cmax [6]: 119 ng/mL
half-life [7]: 3.01 h
Papp at 1 h, 50 µM [8]: 5 ×10⁻⁶ cm/s
EC50 [9]: > 10 µM
inhibition at 10 µM [10]: < 34%
inhibition at 10 µM [11]: < 34%
inhibition at 10 µM [12]: < 34%
SMILES: Cc1n[nH]c2cc(OCCNC[C@H](O)c3cccc(NS(=O)(=O)C4CCC4)c3)ccc12
Activity [13]: 5.8%
Activity [14]: 0.9%
Activity [15]: 2%
Activity [16]: 12.9%
